Experimental findings from ChEMBL document CHEMBL1143600, “Synthesis and pharmacology of ethylphenidate enantiomers: the human transesterification metabolite of methylphenidate and ethanol” (J Med Chem, 2005) are described below.

pIC50: −log10 of the molar value. Where a name gives a salt, the structure may show the parent alone.

Experiment [1] addresses T1, Sodium-dependent serotonin transporter (Homo sapiens, UniProt P31645). Put plainly: Displacement of [125I]RTI-55 from human Serotonin transporter expressed in HEK293 cells. It counts as cell-based. Put shortly: (§1)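 Membranes from HEK293 cells expressing the human transporter (grown to 80% confluence, lysed in 2 mM HEPES/1 mM EDTA, spun at 30000g). 10–15 µg protein was preincubated 10 min with compound in Krebs-HEPES pH 7.4 containing pargyline, tropolone, glucose and ascorbate. Nonspecific binding: 5 µM mazindol (DAT) or 5 µM imipramine (SERT). IC50 converted to Ki by Cheng-Prusoff.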
On the technique in general: Loss of bound radioactivity is the signal in a displacement assay; it reports binding, not function.

Experiment [2] concerns the target T2, Sodium-dependent noradrenaline transporter (Homo sapiens, UniProt P23975). Put plainly: Inhibition of [3H]norepinephrine uptake in HEK293 cells expressing human norepinephrine transporter. It counts as functional, cell-based.
In experiment [3] the target is T1, Sodium-dependent serotonin transporter. The experiment is described as follows: Inhibition of [3H]5-HT uptake in HEK293 cells expressing human serotonin transporter. The experiment is classed as functional, cell-based. In outline:
(§2)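 HEK293 cells expressing the human transporter were grown to confluence, triturated in Krebs-HEPES and preincubated 10 min with compound (six concentrations). Uptake was started with [3H]serotonin or [3H]dopamine at 20 nM final and stopped after 10 min by filtration over PEI-presoaked GF/C filters. Nonspecific uptake: 5 µM imipramine (SERT) or 5 µM mazindol (DAT). IC50 from triplicate curves, 2–3 independent determinations.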

For experiment [4], the target named is T3, Sodium-dependent dopamine transporter (Homo sapiens, UniProt Q01959). The experiment is described as follows: Inhibition of [3H]dopamine uptake in HEK293 cells expressing human dopamine transporter. It counts as functional, cell-based. Put shortly: as §2
The target in experiment [5] is T3, Sodium-dependent dopamine transporter. Put plainly: Displacement of [125I]-RTI-55 from Dopamine transporter expressed in HEK293 cells. The experiment is classed as cell-based. In outline: as §1
Experiment [6] has as its target T2, Sodium-dependent noradrenaline transporter. Put plainly: Displacement of [125I]RTI-55 from human Norepinephrine transporter expressed in HEK293 cells. The experiment is classed as cell-based.

T1 sequence (P31645 whole entry): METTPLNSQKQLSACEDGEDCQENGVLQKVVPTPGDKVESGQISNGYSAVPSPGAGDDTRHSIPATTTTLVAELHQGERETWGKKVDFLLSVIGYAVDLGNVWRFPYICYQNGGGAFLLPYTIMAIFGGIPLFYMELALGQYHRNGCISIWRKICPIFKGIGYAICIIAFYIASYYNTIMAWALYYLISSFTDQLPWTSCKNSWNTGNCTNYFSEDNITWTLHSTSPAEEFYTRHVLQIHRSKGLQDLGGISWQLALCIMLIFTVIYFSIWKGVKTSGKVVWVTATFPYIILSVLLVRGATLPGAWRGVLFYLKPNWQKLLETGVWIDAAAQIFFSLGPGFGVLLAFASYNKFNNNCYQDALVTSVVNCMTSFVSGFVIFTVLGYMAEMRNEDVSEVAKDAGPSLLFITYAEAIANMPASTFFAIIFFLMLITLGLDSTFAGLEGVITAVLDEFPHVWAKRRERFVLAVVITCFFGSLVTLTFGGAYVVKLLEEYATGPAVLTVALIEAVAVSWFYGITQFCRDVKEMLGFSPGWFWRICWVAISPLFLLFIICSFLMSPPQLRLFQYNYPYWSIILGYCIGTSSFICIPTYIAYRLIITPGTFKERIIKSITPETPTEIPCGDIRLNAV
T2 sequence (P23975 whole entry): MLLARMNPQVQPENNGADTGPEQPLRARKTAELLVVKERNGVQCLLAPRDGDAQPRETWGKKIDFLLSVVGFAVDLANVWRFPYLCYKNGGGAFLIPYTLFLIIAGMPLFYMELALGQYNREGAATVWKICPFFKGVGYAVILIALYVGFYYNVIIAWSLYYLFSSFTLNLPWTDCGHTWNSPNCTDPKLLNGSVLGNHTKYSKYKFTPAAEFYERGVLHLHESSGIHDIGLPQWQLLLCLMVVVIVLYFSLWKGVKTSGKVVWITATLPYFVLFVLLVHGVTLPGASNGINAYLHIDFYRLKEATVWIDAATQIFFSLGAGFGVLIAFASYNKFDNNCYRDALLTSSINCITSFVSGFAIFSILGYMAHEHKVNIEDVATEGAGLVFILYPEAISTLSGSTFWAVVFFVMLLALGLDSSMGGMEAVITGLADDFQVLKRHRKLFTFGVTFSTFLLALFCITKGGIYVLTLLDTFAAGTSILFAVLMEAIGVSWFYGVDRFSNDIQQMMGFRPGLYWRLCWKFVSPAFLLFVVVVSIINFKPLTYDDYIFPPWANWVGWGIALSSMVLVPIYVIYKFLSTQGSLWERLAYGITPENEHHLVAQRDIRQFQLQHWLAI
T3 sequence (Q01959 whole entry): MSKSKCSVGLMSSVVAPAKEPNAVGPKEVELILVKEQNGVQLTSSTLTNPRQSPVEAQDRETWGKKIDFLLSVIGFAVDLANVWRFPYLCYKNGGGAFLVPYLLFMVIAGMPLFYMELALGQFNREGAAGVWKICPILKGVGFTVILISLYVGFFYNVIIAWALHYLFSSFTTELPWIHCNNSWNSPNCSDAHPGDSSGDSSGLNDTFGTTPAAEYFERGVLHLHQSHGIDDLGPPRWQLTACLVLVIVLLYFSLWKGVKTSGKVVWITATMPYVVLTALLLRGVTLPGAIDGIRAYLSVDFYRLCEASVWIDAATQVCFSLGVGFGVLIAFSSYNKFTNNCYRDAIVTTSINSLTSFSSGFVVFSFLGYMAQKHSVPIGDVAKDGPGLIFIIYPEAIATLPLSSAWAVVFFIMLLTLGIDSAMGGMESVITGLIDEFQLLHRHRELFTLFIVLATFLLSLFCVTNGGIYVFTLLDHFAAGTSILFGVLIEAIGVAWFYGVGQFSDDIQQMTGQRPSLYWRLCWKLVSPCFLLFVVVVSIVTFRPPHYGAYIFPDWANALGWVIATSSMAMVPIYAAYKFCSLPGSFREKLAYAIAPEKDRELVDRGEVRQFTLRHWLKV

On to `CCOC(=O)C(c1ccccc1)C1CCCCN1` (racemic), for which the pIC50 in experiment [1] was 5.12; in experiment [2] it was 6.32; in experiment [3], less than 5.00; in experiment [4] it was 7.02; in experiment [5] it was 6.50; in experiment [6] it was less than 5.14.
On to `COC(=O)C(c1ccccc1)C1CCCCN1` (racemic) [METHYLPHENIDATE HYDROCHLORIDE], for which the pIC50 in experiment [1] was less than 5.00; in experiment [2], 7.29; in experiment [6], 6.10.
As to `CCOC(=O)[C@@H](c1ccccc1)[C@@H]1CCCCN1` (stereo in doubt; (-)-2), the pIC50 in experiment [1] was less than 5.02; in experiment [2], less than 5.00; in experiment [3], less than 5.00; in experiment [4], 5.76; in experiment [5], 5.57; in experiment [6] it was less than 5.00.

By pIC50 is commonly meant the negative decadic logarithm of the IC50, by convention in mol/L. Read a high pIC50 as a small IC50.
